Measured values reported in ChEMBL document CHEMBL4837210 (Eur J Med Chem, 2021).

Experiments:
Bacillus pumilus [1] = experiment: Ratio of MBC to MIC against penicillin-susceptible Bacillus pumilus CMCC 63202; assay type: functional
Summary of the method: (§1)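 MBC/MIC ratio from the broth microdilution MIC (24 h, 37 °C, MH broth) and the MBC (clear wells subcultured on tryptic soy agar, 24 h). A ratio ≤4 is read as bactericidal per CLSI.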

Enterococcus faecium [2] = experiment: Antibacterial activity against vancomycin-susceptible Enterococcus faecium ATCC19434 assessed as bacterial growth inhibition incubated for 24 hrs by CLSI protocol based broth microdilution method; settings: ATCC19434, 24 h
Escherichia coli = experiment: Antibacterial activity against penicillin-susceptible Escherichia coli ATCC 25922 assessed as inhibition of bacterial growth measured by broth microdilution method; assay type: functional; settings: time 24 hrs
Summary of the method: (§2)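 Broth microdilution in Mueller Hinton broth. A 0.5 McFarland suspension was diluted tenfold, giving an inoculum of 1.5 × 10⁷ cfu/mL. This was added to 2-fold serial compound dilutions from […]. Plates were incubated aerobically at 37 °C for 24 h. MIC was the lowest concentration with no visible turbidity.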

Staphylococcus aureus [3] = experiment: Antibacterial activity against penicillin-resistant Staphylococcus aureus assessed as inhibition of bacterial growth measured by broth microdilution method; assay type: functional; settings: time 24 hrs
Summary of the method: (§3)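 Broth microdilution MIC. A 0.5 McFarland suspension was diluted 10-fold and added at 1.5 × 10⁷ cfu/mL to 2-fold dilutions (0.125–64) in Mueller Hinton broth. Incubated aerobically 24 h at 37 °C. MIC was the lowest concentration with no visible turbidity.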

Staphylococcus aureus [4] = experiment: Bactericidal activity against erythromycin-susceptible Staphylococcus aureus ATCC 25923 measured after 24 hrs by CLSI protocol based method; assay type: functional
Summary of the method: (§4)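 MBC after broth microdilution. After 24 h, aliquots from clear wells were plated on tryptic soy agar and incubated aerobically 24 h at 37 °C. MBC was the lowest concentration giving no colonies.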

Streptococcus pyogenes [5] = experiment: Antibacterial activity against erythromycin-resistant Streptococcus pyogenes 2 assessed as bacterial growth inhibition incubated for 24 hrs by CLSI protocol based broth microdilution method; assay type: functional
Bacillus subtilis [6] = experiment: Antibacterial activity against penicillin-susceptible Bacillus subtilis ATCC 9372 assessed as bacterial growth inhibition incubated for 24 hrs by CLSI protocol based broth microdilution method; assay type: functional
Staphylococcus aureus [7] = experiment: Bactericidal activity against methicillin-resistant Staphylococcus aureus ATCC 43300 measured after 24 hrs by CLSI protocol based method; assay type: functional; summary of the method: as §4
[8] = test system: Staphylococcus epidermidis; experiment: Bactericidal activity against penicillin-resistant Staphylococcus epidermidis measured after 24 hrs by CLSI protocol based method; assay type: functional; summary of the method: as §4
Staphylococcus aureus [9] = experiment: Antibacterial activity against erythromycin-susceptible Staphylococcus aureus ATCC 25923 assessed as bacterial growth inhibition incubated for 24 hrs by CLSI protocol based broth microdilution method; assay type: functional
Bacillus pumilus [10] = experiment: Bactericidal activity against penicillin-susceptible Bacillus pumilus CMCC 63202 measured after 24 hrs by CLSI protocol based method; assay type: functional
Summary of the method: (§5)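 MBC followed on from the 24 h broth microdilution MIC plates. Aliquots from clear wells were spread on tryptic soy agar and incubated aerobically at 37 °C for 24 h. MBC was the minimum concentration giving no colonies.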

[11] = target: T1, Cell division protein FtsZ (Escherichia coli K-12, UniProt P0A9A6); experiment: Inhibition of FtsZ in Escherichia coli assessed as disruption of Z ring formation
T1 sequence (P0A9A6 whole entry): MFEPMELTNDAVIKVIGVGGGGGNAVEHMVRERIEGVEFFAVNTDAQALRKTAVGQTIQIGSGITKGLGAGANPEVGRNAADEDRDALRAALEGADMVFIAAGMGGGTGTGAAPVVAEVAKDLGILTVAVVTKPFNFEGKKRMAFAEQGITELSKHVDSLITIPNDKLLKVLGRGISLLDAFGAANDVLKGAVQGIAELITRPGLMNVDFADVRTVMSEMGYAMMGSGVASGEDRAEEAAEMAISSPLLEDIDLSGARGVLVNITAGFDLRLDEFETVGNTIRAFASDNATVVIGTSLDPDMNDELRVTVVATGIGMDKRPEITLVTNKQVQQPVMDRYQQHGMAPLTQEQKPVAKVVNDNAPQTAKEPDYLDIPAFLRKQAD

Enterococcus faecalis [12] = experiment: Antibacterial activity against vancomycin-susceptible Enterococcus faecalis ATCC 29212 assessed as bacterial growth inhibition incubated for 24 hrs by CLSI protocol based broth microdilution method; assay type: functional
[13] = test system: Staphylococcus epidermidis; experiment: Antibacterial activity against penicillin-resistant Staphylococcus epidermidis assessed as inhibition of bacterial growth measured by broth microdilution method; assay type: functional; settings: time 24 hrs
Staphylococcus aureus [14] = experiment: Antibacterial activity against Staphylococcus aureus assessed as inhibition of bacterial growth measured by broth microdilution method; assay type: functional; settings: time 24 hrs; summary of the method: as §2
Staphylococcus aureus [15] = experiment: Antibacterial activity against methicillin-resistant Staphylococcus aureus ATCC 43300 assessed as inhibition of bacterial growth by broth microdilution method; assay type: functional; settings: time 24 hrs; summary of the method: as §3
Enterococcus faecium [16] = experiment: Antibacterial activity against vancomycin-resistant Enterococcus faecium ATCC 51559 assessed as bacterial growth inhibition incubated for 24 hrs by CLSI protocol based broth microdilution method; settings: ATCC 51559, 24 h
Bacillus subtilis [17] = experiment: Bactericidal activity against penicillin-susceptible Bacillus subtilis ATCC 9372 measured after 24 hrs by CLSI protocol based method; assay type: functional; summary of the method: as §5
[18] = target: T2, Cell division protein FtsZ (Bacillus subtilis, UniProt A5Z1V5); experiment: Inhibition of FtsZ in Bacillus subtilis assessed as disruption of Z ring formation
T2 sequence (A5Z1V5 whole entry): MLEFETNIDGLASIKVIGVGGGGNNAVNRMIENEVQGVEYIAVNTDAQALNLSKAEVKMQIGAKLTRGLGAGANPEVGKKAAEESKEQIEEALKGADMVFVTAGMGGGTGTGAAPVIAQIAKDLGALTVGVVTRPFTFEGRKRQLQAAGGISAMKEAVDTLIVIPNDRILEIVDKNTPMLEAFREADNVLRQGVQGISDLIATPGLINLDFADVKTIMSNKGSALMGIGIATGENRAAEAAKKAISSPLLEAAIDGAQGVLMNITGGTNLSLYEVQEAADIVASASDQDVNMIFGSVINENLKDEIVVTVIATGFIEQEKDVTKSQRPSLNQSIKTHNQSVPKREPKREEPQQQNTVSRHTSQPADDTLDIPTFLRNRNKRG

Staphylococcus aureus [19] = experiment: Ratio of MBC to MIC against penicillin-resistant Staphylococcus aureus; assay type: functional; summary of the method: as §1
Bacillus pumilus [20] = experiment: Antibacterial activity against penicillin-susceptible Bacillus pumilus CMCC 63202 assessed as bacterial growth inhibition by broth dilution method; assay type: functional; settings: time 24 hrs; summary of the method: as §2
Streptococcus pyogenes [21] = experiment: Antibacterial activity against erythromycin-susceptible Streptococcus pyogenes clinical isolate 1 assessed as bacterial growth inhibition incubated for 24 hrs by CLSI protocol based broth microdilution method; assay type: functional
Pseudomonas aeruginosa = experiment: Antibacterial activity against penicillin-susceptible Pseudomonas aeruginosa ATCC27853 assessed as bacterial growth inhibition incubated for 24 hrs by CLSI protocol based broth microdilution method; assay type: functional
Staphylococcus aureus [22] = experiment: Bactericidal activity against penicillin-resistant Staphylococcus aureus measured after 24 hrs by CLSI protocol based method; assay type: functional; summary of the method: as §4
Staphylococcus aureus [23] = experiment: Ratio of MBC to MIC against erythromycin-susceptible Staphylococcus aureus ATCC 25923; assay type: functional; summary of the method: as §1
Bacillus subtilis [24] = experiment: Ratio of MBC to MIC against penicillin-susceptible Bacillus subtilis ATCC 9372; assay type: functional
Summary of the method: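 Ratio of MBC to MIC, both measured by broth microdilution in MH broth (37 °C, 24 h); MBC was scored by subculturing clear wells onto tryptic soy agar for 24 h. Following CLSI, a ratio of 4 or less counts as bactericidal.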

[25] = test system: Staphylococcus epidermidis; experiment: Ratio of MBC to MIC against penicillin-resistant Staphylococcus epidermidis; assay type: functional; summary of the method: as §1
Enterococcus faecalis [26] = experiment: Antibacterial activity against vancomycin-resistant Enterococcus faecalis ATCC 51299 assessed as bacterial growth inhibition incubated for 24 hrs by CLSI protocol based broth microdilution method; assay type: functional

Structure (SMILES): C[n+]1cc2c3c(ccc2c2ccc4cc5c(cc4c21)OCO5)OCO3.[Cl-] [SANGUINARIUM CHLORIDE]
- Ratio (Bacillus pumilus [1]): >64
- MIC (Enterococcus faecium [2]): 64 µg/mL
- MIC (Escherichia coli): 32 µg/mL
- MIC (Staphylococcus aureus [3]): 16 µg/mL
- MBC (Staphylococcus aureus [4]): > 64 µg/mL
- MIC (Streptococcus pyogenes [5]): 2 µg/mL
- MIC (Bacillus subtilis [6]): 4 µg/mL
- MBC (Staphylococcus aureus [7]): > 64 µg/mL
- MIC [8]: 64 µg/mL
- MIC (Staphylococcus aureus [9]): 4 µg/mL
- MBC (Bacillus pumilus [10]): > 64 µg/mL
- IC50 [11]: 12.5 µM
- MIC (Enterococcus faecalis [12]): 16 µg/mL
- MIC [13]: 8 µg/mL
- MIC (Staphylococcus aureus [14]): 8 µg/mL
- MIC (Staphylococcus aureus [15]): 8 µg/mL
- MIC (Enterococcus faecium [16]): 32 µg/mL
- MBC (Bacillus subtilis [17]): 64 µg/mL
- IC50 [18]: 2720 nM
- Ratio (Staphylococcus aureus [19]): 8
- MIC (Bacillus pumilus [20]): 4 µg/mL
- MIC (Streptococcus pyogenes [21]): 2 µg/mL
- MIC (Pseudomonas aeruginosa): > 64 µg/mL
- MBC (Staphylococcus aureus [22]): 128 µg/mL
- Ratio (Staphylococcus aureus [23]): >32
- Ratio (Bacillus subtilis [24]): 16
- Ratio [25]: 64
- MIC (Enterococcus faecalis [26]): 32 µg/mL
